Laboratory results taken from ChEMBL document CHEMBL1149769, “Synthesis and antimicrobial activity of some novel derivatives of benzofuran: part 2. The synthesis and antimicrobial activity of some novel 1-(1-benzofuran-2-yl)-2-mesitylethanone derivatives” (2008).
Converted amounts (≈) assume the structure as drawn.

How the values were obtained:
Assay type in all cases: functional
[1] = tested on: Candida albicans; test: Antimicrobial activity against Candida albicans ATCC 10231
Method in brief: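 Yeast was subcultured on Sabouraud dextrose agar for 24 h at 35 °C. It was then tested by NCCLS M27-A broth microdilution in RPMI 1640 buffered with MOPS, pH 7.0. DMSO solutions were diluted twofold from 1024 […]. Final inoculum was 0.5×10^3–2.5×10^3 CFU/mL, read after 48 h at 35 °C. MIC was the lowest concentration visibly inhibiting growth.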

[2] = tested on: Staphylococcus aureus; test: Antimicrobial activity against Staphylococcus aureus ATCC 6538
Method in brief: (§1)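 Bacteria were subcultured on blood agar for 24 h at 37 °C, then tested by broth microdilution in cation-adjusted Mueller-Hinton broth. Compounds were in DMSO and given as twofold serial dilutions from 1024 down to 1, with a final inoculum of 10^5 CFU/mL. Plates were incubated 48 h at 35 °C. MIC was the lowest concentration preventing visible growth. Growth control was drug-free inoculated broth.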

[3] = tested on: Escherichia coli; test: Antimicrobial activity against Escherichia coli ATCC 25922; method in brief: as §1

SMILES | MIC [1] [µg/mL] | MIC [2] [µg/mL] | MIC [3] [µg/mL]
Cc1cc(C)c(C/C(=N\OC(=O)c2ccccc2)c2cc3ccccc3o2)c(C)c1 | 64 (≈ 161 µM) | 4 (≈ 10.1 µM) | 32 (≈ 80.5 µM)
Cc1cc(C)c(C/C(=N/OCC(=O)NN)c2cc3ccccc3o2)c(C)c1 | 32 (≈ 87.6 µM) | 256 (≈ 701 µM) | 64 (≈ 175 µM)
Cc1cc(C)c(CC(=O)CSC#N)c(C)c1 | 32 (≈ 137 µM) | 256 (≈ 1100 µM) | 256 (≈ 1100 µM)
Cc1cc(C)c(C/C(=N/O)c2cc3ccccc3o2)c(C)c1 | 128 (≈ 436 µM) | 128 (≈ 436 µM) | 128 (≈ 436 µM)
Cc1cc(C)c(CC(O)c2cc3ccccc3o2)c(C)c1 (stereo unspecified) | 64 (≈ 228 µM) | 128 (≈ 457 µM) | 128 (≈ 457 µM)
Cc1cc(C)c(C/C(=N/NC(N)=O)c2cc3ccccc3o2)c(C)c1 | 64 (≈ 191 µM) | 128 (≈ 382 µM) | 64 (≈ 191 µM)
CO/N=C(\Cc1c(C)cc(C)cc1C)c1cc2ccccc2o1 | 64 (≈ 208 µM) | 256 (≈ 833 µM) | 128 (≈ 416 µM)
Cc1cc(C)c(CC(O)CCl)c(C)c1 (stereo unspecified) | 32 (≈ 150 µM) | 128 (≈ 602 µM) | 64 (≈ 301 µM)
Cc1cc(C)c(CC(=O)CCl)c(C)c1 | 16 (≈ 75.9 µM) | 16 (≈ 75.9 µM) | 64 (≈ 304 µM)
CCOC(=O)CO/N=C(\Cc1c(C)cc(C)cc1C)c1cc2ccccc2o1 | 256 (≈ 675 µM) | 256 (≈ 675 µM) | 256 (≈ 675 µM)
Cc1cc(C)c(C/C(=N\OC(=O)Cc2ccccc2)c2cc3ccccc3o2)c(C)c1 | 128 (≈ 311 µM) | 256 (≈ 622 µM) | 128 (≈ 311 µM)
OC(Cn1cncn1)(Cn1cncn1)c1ccc(F)cc1F [FLUCONAZOLE] | 0.25 (≈ 0.816 µM) |  | 
C[C@@H](O)[C@H]1C(=O)N2C(C(=O)O)=C(S[C@@H]3CN[C@H](C(=O)N(C)C)C3)[C@H](C)[C@H]12 [MEROPENEM] |  | 1 (≈ 2.61 µM) | 0.125 (≈ 0.326 µM)
